Activity calls are given as the source filed them. The calls are words filed in the database; no cut-off is given here.
Experiments:
[1] = test system: SNU-638; assay: Antiproliferative activity against human SNU638 cells after 72 hrs by SRB assay; type: functional, cell-based; details: SNU-638, 72 h
Method in brief: (§1)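 Colorimetric growth assay with IC50 values derived; etoposide as positive control. Cell lines: A549 (lung cancer), HCT116 (colon cancer), MDA-MB-231 (breast cancer), SK-Hep-1 (liver cancer), SNU638 (stomach cancer), MRC5 (normal lung […]).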

[2] = test system: SK-HEP1; assay: Antiproliferative activity against human SKHEP1 cells after 72 hrs by SRB assay; type: functional, cell-based; details: SK-HEP1, 72 h; method in brief: as §1
[3] = target: Leucine--tRNA ligase, cytoplasmic (Homo sapiens) (UniProt Q9P2J5); assay: Inhibition of Leucyl-tRNA synthetase-mediated mTORC1 signaling activation in human HEK293 cells assessed as reduction in leucine-induced S6K phosphorylation preincubated for 50 mins followed by leucine-stimulation and measured after 10 mins by Western blot analysis; type: cell-based
Method in brief: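 HEK293 cells pretreated at 20, 50, 100 and 200 µM. Leucine then added for 10 min to activate mTORC1. Dose dependence of leucine-induced S6K phosphorylation assessed by Western blot.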

[4] = target: Leucine--tRNA ligase, cytoplasmic (Homo sapiens) (UniProt Q9P2J5); assay: Inhibition of Leucyl-tRNA synthetase-mediated mTORC1 signaling activation in human HEK293 cells assessed as reduction in leucine-induced S6K phosphorylation at 200 uM preincubated for 50 mins followed by leucine-stimulation and measured after 10 mins by Western blot analysis; type: cell-based
Method in brief: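 HEK293 cells pretreated with test agent at a fixed 200 µM, alongside rapamycin (100 nM) and leucinol (800 µM) as references. mTORC1 then activated by adding leucine for 10 min. S6K phosphorylation read by Western blot.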

[5] = test system: MRC5; assay: Antiproliferative activity against human MRC5 cells after 72 hrs by SRB assay; type: cell-based; details: MRC5, 72 h; method in brief: as §1
[6] = test system: A549; assay: Antiproliferative activity against human A549 cells after 72 hrs by SRB assay; type: functional, cell-based; details: A549, 72 h; method in brief: as §1
[7] = test system: MDA-MB-231; assay: Antiproliferative activity against human MDA-MB-231 cells after 72 hrs by SRB assay; type: functional, cell-based; details: MDA-MB-231, 72 h; method in brief: as §1
[8] = test system: HCT-116; assay: Antiproliferative activity against human HCT116 cells after 72 hrs by SRB assay; type: functional, cell-based; details: HCT-116, 72 h; method in brief: as §1
[9] = test system: HEK293; assay: Effect on leucine-induced AKT levels in human HEK293 cells at 200 uM preincubated for 50 mins followed by leucine-stimulation and measured after 10 mins by Western blot analysis; type: functional, cell-based
[10] = target: mTORC2 (Homo sapiens) (UniProt P42345+Q6R327+Q9BVC4+Q9BPZ7); assay: Inhibition of mTORC2 signaling in human HEK293 cells assessed as reduction in leucine-induced AKT phosphorylation at 200 uM preincubated for 50 mins followed by leucine-stimulation and measured after 10 mins by Western blot analysis; type: cell-based

Sequence of Leucine--tRNA ligase, cytoplasmic (Homo sapiens) (Q9P2J5 whole entry, looked up): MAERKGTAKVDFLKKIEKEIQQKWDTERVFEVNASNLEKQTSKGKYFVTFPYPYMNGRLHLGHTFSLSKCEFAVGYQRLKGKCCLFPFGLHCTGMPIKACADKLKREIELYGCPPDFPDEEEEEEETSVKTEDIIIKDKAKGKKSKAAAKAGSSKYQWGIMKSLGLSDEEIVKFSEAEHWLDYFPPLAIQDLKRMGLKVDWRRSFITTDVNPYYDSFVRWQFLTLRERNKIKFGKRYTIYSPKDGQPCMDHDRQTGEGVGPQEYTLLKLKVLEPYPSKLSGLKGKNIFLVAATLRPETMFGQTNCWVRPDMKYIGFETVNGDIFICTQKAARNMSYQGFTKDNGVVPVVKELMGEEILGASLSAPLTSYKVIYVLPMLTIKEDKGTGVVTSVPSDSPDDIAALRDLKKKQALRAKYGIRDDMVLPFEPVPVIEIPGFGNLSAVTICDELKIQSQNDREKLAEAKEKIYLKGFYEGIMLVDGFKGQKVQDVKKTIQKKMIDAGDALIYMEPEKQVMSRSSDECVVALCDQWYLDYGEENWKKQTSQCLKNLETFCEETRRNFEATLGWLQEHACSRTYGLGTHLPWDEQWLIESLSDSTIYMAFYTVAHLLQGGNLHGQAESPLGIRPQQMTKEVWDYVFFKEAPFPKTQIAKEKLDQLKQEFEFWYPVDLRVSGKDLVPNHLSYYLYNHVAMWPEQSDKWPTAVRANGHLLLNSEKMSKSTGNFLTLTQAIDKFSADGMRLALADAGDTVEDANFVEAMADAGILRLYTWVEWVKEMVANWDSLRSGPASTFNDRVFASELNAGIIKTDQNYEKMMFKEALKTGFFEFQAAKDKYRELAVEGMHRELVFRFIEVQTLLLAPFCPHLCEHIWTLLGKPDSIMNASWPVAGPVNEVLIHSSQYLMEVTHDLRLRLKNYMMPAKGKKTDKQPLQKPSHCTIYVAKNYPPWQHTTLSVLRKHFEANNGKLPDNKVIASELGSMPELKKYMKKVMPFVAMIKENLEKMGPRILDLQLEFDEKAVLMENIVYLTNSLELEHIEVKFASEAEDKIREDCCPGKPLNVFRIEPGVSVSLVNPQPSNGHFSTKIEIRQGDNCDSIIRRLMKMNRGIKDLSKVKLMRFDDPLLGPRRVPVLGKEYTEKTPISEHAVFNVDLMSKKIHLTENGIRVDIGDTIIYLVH

Row | IC50 [1] [µM] | IC50 [2] [µM] | inhibition [3] | inhibition [4] | IC50 [6] [µM] | IC50 [7] [µM] | IC50 [8] [µM] | inhibition [10] | SMILES | IC50 [5] [µM] | Activity [9]
1 | 4.72 | 5.74 | Dose-dependent effect | Active | 5.04 | 6.27 | 6.52 | inactive | CC(C)[C@@H](O)[C@H](O)C(=O)NS(=O)(=O)OC[C@H]1O[C@@H](n2cnc3c(N)ncnc32)C[C@@H]1O | > 20 | inactive
2 | 4.5 | 1.76 | Dose-dependent effect | Active | 1 | 2.61 | 3.47 | inactive | CC(C)C[C@H](O)C(=O)NS(=O)(=O)OC[C@H]1O[C@@H](n2cnc3c(N)ncnc32)[C@H](O)[C@@H]1O | 16.6 | inactive

— ChEMBL document CHEMBL4368933, “Structure-activity relationship of leucyladenylate sulfamate analogues as leucyl-tRNA synthetase (LRS)-targeting inhibitors of Mammalian target of rapamycin complex 1 (mTORC1)” (Bioorg Med Chem, 2019)
